Measured values reported in ChEMBL document CHEMBL5661968, “Antitumor activity of ZSTK474, a new phosphatidylinositol 3-kinase inhibitor” (J Natl Cancer Inst, 2006).
pIC50: −log10 of the molar value. Activity calls are given as the source filed them. The rule behind the calls is not given here.

Key:
[1] = test system: A549; assay: Inhibition of AKT phosphorylation at S473 residue in human A549 cells at 0.5 uM measured after 5 mins by Western blotting analysis; format: cell-based
[2] = test system: OVCAR-3; assay: Growth inhibition of human OVCAR-3 cells measured after 48 hrs by sulforhodamine B assay; format: functional
Summary of the method: (§1)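 JFCR39 panel lines were grown in RPMI 1640 with 5% FBS, penicillin and streptomycin at 37 °C in 5% CO2. After 48 h of drug exposure, total cellular protein was measured by sulforhodamine B staining. GI50 was calculated by a previously described method.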

[3] = test system: RXF 631; assay: Growth inhibition of human RXF 631 cells measured after 48 hrs by sulforhodamine B assay; format: functional; summary of the method: as §1
[4] = test system: A549; assay: (§2) Inhibition of PI3K in human A549 cell lysate preincubated with compound for 5 mins followed by [gamma-32p]-ATP addition measured after 20 mins by immunoprecipitation based liquid scintillation spectroscopic analysis; format: subcellular; conditions: dose 0.01-1 µM, time 25.0 min
Summary of the method: (§3)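 PI3K immunoprecipitated with anti-p85 polyclonal antibody and protein G–agarose from A549 lysate (2–4 mg/mL protein), washed, suspended in buffer C (100 mM NaCl, 20 mM Tris pH 7.5) with 200 μg/mL phosphatidylinositol; compound preincubated 5 min at 25 °C; reaction started with [γ-32P]ATP (20 μM final) and 20 mM MgCl2, run 20 min at 25 °C; PI3P separated by TLC, counted by scintillation; activity as % of no-compound cpm.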

[5] = as §2; format: subcellular; summary of the method: as §3
[6] = test system: U-251; assay: Growth inhibition of human U-251 cells measured after 48 hrs by sulforhodamine B assay; format: functional; summary of the method: as §1
[7] = test system: MKN-45; assay: Growth inhibition of human MKN-45 cells measured after 48 hrs by sulforhodamine B assay; format: functional; summary of the method: as §1
[8] = test system: OVCAR-3; assay: Induction of apoptosis in human OVCAR-3 cells assessed as increase in apoptotic cells at 10 uM measured after 48 hrs by propidium iodide staining based flow cytometric analysis; format: functional, cell-based
Summary of the method: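 Cells harvested, washed in ice-cold PBS, fixed in 70% ethanol, washed twice in ice-cold PBS, treated with RNase A (500 μg/mL) at 37 °C for 1 h, stained with propidium iodide (25 μg/mL); DNA content read by flow cytometry.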

[9] = test system: A549; assay: Induction of cell cycle arrest in human A549 cells assessed as accumulation of cells at G1 phase at 10 uM incubated for 24 hrs by propidium iodide staining based flow cytometric analysis
[10] = test system: St-4; assay: Growth inhibition of human St-4 cells measured after 48 hrs by sulforhodamine B assay; format: functional; summary of the method: as §1
[11] = test system: A549; assay: Inhibition of AKT in human A549 cells at 0.5 uM measured after 5 mins by Western blotting analysis; format: cell-based
[12] = test system: MEF; assay: Inhibition of PI3K in platelet-derived growth factor induced mouse MEF cells assessed as reduction in PIP3 formation at 1 uM preincubated with compound for 15 mins followed by induction by immunoprecipitation based liquid scintillation spectroscopic analysis; format: cell-based
Summary of the method: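 Murine embryonic fibroblasts labelled 4 h at 37 °C in phosphate-free DMEM with 25 mM HEPES pH 7.4 and [32P]orthophosphate (0.1 mCi/mL); 1 μM compound for 15 min before PDGF (10 ng/mL) stimulation; PIP3 formation measured.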

[13] = test system: HT-29; assay: Growth inhibition of human HT-29 cells measured after 48 hrs by sulforhodamine B assay; format: functional; summary of the method: as §1
[14] = Growth inhibition of human BSY1 cells measured after 48 hrs by sulforhodamine B assay; format: functional; conditions: BSY-1; summary of the method: as §1
[15] = test system: NCI-H226; assay: Growth inhibition of human NCI-H226 cells measured after 48 hrs by sulforhodamine B assay; format: functional; summary of the method: as §1
[16] = test system: B16-F10; assay: Antitumor activity against mouse B16-F10 cells implanted in BDF1 mouse assessed as tumor size relative to control (T/C) at 400 mg/kg, po administered daily measured after 14 days; conditions: 336 h
[17] = test system: MKN-28; assay: Growth inhibition of human MKN-28 cells measured after 48 hrs by sulforhodamine B assay; format: functional; summary of the method: as §1
[18] = test system: NCI-H522; assay: Growth inhibition of human NCI-H522 cells measured after 48 hrs by sulforhodamine B assay; format: functional; summary of the method: as §1
[19] = test system: OVCAR-4; assay: Growth inhibition of human OVCAR-4 cells measured after 48 hrs by sulforhodamine B assay; format: functional; summary of the method: as §1
[20] = test system: DU-145; assay: Growth inhibition of human DU-145 cells measured after 48 hrs by sulforhodamine B assay; format: functional; summary of the method: as §1
[21] = target: Tuberin (Homo sapiens) (UniProt P49815); assay: Inhibition of TSC-2 phosphorylation at ser-1462 residue in human A549 cells measured after 3 hrs by immunoblotting analysis; format: cell-based; conditions: dose <= 2.0 µM
Chain of Tuberin (Homo sapiens) (P49815 whole entry): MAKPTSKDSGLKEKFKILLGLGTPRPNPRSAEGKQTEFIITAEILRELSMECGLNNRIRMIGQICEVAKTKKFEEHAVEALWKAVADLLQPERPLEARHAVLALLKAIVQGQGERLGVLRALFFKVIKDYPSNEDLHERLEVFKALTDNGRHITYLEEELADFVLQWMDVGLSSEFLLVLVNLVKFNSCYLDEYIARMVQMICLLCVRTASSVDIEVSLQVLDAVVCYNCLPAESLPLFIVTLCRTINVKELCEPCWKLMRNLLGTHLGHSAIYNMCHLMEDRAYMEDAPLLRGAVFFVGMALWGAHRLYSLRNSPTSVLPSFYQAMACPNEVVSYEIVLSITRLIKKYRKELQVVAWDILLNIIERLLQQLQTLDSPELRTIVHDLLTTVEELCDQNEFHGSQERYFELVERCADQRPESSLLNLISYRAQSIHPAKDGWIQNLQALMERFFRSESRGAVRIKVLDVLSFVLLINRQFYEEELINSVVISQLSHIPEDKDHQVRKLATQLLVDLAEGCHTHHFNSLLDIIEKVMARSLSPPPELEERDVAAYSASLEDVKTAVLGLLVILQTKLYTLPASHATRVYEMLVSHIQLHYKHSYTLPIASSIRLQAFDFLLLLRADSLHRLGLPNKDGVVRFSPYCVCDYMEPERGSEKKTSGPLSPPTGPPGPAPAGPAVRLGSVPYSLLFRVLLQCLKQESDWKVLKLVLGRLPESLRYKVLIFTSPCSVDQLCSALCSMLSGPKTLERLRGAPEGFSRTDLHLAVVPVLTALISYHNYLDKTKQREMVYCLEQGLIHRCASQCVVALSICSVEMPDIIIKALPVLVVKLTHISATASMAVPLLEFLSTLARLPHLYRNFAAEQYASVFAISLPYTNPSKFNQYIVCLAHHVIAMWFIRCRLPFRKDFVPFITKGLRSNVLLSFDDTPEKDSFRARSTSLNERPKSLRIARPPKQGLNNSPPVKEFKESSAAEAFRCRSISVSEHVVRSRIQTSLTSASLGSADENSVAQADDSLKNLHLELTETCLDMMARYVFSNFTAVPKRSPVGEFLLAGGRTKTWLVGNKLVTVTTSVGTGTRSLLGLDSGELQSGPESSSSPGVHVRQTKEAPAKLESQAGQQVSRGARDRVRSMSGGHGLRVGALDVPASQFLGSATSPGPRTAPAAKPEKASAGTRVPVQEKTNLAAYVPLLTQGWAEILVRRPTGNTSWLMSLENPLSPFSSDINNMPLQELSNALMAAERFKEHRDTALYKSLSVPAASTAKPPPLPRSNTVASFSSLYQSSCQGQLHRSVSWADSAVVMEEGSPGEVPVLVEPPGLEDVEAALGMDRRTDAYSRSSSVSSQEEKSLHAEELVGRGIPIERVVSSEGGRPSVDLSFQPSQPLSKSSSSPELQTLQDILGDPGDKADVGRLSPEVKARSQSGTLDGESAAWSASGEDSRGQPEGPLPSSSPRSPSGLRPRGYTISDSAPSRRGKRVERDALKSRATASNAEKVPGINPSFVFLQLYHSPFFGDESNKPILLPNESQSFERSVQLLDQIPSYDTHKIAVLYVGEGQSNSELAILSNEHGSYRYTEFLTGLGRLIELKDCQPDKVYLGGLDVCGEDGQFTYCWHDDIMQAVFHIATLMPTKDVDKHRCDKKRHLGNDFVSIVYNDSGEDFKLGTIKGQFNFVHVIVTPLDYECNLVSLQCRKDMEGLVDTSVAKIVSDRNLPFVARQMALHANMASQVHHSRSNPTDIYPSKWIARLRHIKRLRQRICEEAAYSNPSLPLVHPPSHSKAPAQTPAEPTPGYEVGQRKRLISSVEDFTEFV
Summary of the method: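 A549 cells treated over 0 to 2.0 μM; lysed in 10 mM Tris–HCl pH 7.4, 50 mM NaCl, NaF, pyrophosphate, vanadate, EDTA, protease inhibitors, 0.5% NP-40, 0.1% SDS; proteins resolved by SDS-PAGE, blotted to PVDF, probed with phospho-specific antibodies, HRP secondary, ECL detection.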

[22] = Toxicity in nude mouse xenografted with human A549 cells assessed as change in body weight at 400 mg/kg, po administered on day 0 to 13 except for day 3 and 10 measured after 28 days (reference value: 17 %); format: organism-based; conditions: in vivo, 672 h, time 28 day
[23] = […] toxicity in nude mouse xenografted with human A549 cells assessed as change in body weight at 800 mg/kg, po administered on day 0 to 13 except for day 3 and 10 measured after 28 days; format: organism-based; conditions: in vivo, 672 h, time 28 day
[24] = test system: NCI-H460; assay: Growth inhibition of human NCI-H460 cells measured after 48 hrs by sulforhodamine B assay; format: functional; summary of the method: as §1
[25] = target: Mitogen-activated protein kinase 1 (Homo sapiens) (UniProt P28482); assay: Inhibition of ERK2 phosphorylation at Thr-202/Tyr-204 residues in human A549 cells measured after 3 hrs by immunoblotting analysis; conditions: dose <= 2.0 µM
Chain of Mitogen-activated protein kinase 1 (Homo sapiens) (P28482 whole entry): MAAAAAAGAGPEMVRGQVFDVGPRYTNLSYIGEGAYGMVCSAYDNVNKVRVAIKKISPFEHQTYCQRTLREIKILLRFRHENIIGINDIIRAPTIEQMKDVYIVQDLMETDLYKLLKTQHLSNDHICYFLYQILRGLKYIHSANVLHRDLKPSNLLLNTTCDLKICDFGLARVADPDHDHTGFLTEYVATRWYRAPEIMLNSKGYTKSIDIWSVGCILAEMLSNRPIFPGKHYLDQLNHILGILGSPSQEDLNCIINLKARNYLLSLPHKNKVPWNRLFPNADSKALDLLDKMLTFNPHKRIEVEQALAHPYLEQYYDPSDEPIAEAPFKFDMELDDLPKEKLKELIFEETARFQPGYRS

[26] = test system: SF-268; assay: Growth inhibition of human SF-268 cells measured after 48 hrs by sulforhodamine B assay; format: functional; summary of the method: as §1
[27] = test system: MEF; assay: Inhibition of PI3K in platelet-derived growth factor induced mouse MEF cells assessed as reduction in membrane ruffling at 1 uM preincubated with compound for 15 mins followed by induction by immunoprecipitation based liquid scintillation spectroscopic analysis; format: cell-based
Summary of the method: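 Murine embryonic fibroblasts treated with or without 1 μM compound for 15 min, stimulated with PDGF (10 ng/mL) for 5 min, fixed in 3% formaldehyde 30 min at room temperature, permeabilized with 0.1% Triton X-100, F-actin stained with TRITC-phalloidin (0.1 μg/mL), viewed by fluorescence microscopy.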

[28] = test system: LOX IMVI; assay: Growth inhibition of human LOX IMVI cells measured after 48 hrs by sulforhodamine B assay; format: functional; summary of the method: as §1
[29] = test system: PC-3; assay: Antitumor activity against human PC-3 cells xenografted in nude mouse assessed as inhibition of tumor growth at 400 mg/kg, po administered on day 0 to 13 except for day 3 and 10 measured after 14 days; format: functional, organism-based; conditions: time 14.0 day
Summary of the method: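 Female BALB/c-background nude mice were implanted s.c. with 3 × 3 × 3 mm tumor fragments. At 100–300 mm3 tumor volume (day 0), groups of five were randomized and dosed orally at 400 mg/kg on days 0–13, skipping days 3 and 10. Caliper volume was (L×W2)/2, relative to day 0 (RTV). T/C% on day 14 = 100 × mean treated RTV / mean control RTV.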

## FC(F)c1nc2ccccc2n1-c1nc(N2CCOCC2)nc(N2CCOCC2)n1 [ZSTK-474]
[1]
  inhibition: Active
[2]
  GI50: 91.2 nM
[3]
  GI50: 724 nM
[4]
  Activity: Dose-Dependent Effect
[5]
  pIC50: 7.43
[6]
  GI50: 1100 nM
[7]
  GI50: 288 nM
[8]
  Activity: Active
[9]
  Activity: Active
[10]
  GI50: 1700 nM
[11]
  inhibition: inactive
[12]
  inhibition: Active
[13]
  GI50: 447 nM
[14]
  GI50: 93.3 nM
[15]
  GI50: 120 nM
[16]
  T/C at 400 mg/kg: 4.9%
[17]
  GI50: 1350 nM
[18]
  GI50: 151 nM
[19]
  GI50: 182 nM
[20]
  GI50: 912 nM
[21]
  inhibition: Dose-Dependent Effect
[22]
  Activity: 0%
[23]
  Activity: Non-Toxic
[24]
  GI50: 468 nM
[25]
  inhibition: inactive
[26]
  GI50: 646 nM
[27]
  inhibition: Active
[28]
  GI50: 457 nM
[29]
  Activity: Active
